In PMC9050490 (RSC Advances, 2020):

Tests used:
HepG2 cells = experiment: MTT antiproliferative assay, HepG2; assay type: cell-based, human
Outline: (§1)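 Cells were pre-incubated 24 h at 37 °C under 5% CO2, then exposed to a range of test compound concentrations dissolved in culture medium. MTT (5 mg mL−1 solution) was added for 4 h and formazan dissolved in DMSO. Absorbance was read at 630 nm. IC50 came from a non-linear curve fit, and growth inhibition was also reported.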

Karpas299 cells = experiment: MTT antiproliferative assay, Karpas299; assay type: cell-based
Outline: as §1

A549 cells = experiment: MTT antiproliferative assay, A549; assay type: cell-based; details: Homo sapiens, A549, read-out: Antiproliferative activity IC50
Outline: as §1

MCF-7 cells = experiment: MTT antiproliferative assay, MCF-7; assay type: cell-based; details: Homo sapiens, MCF7, read-out: Antiproliferative activity IC50
Outline: as §1

PC-3 cells = experiment: MTT antiproliferative assay, PC-3; assay type: cell-based; details: Homo sapiens, PC-3, read-out: Antiproliferative activity IC50
Outline: as §1

Compound CC1(C)[C@@H](O)CC[C@]2(C)[C@H]3C(=O)C=C4[C@@H]5C[C@@](C)(C(=O)N6CCN(C(=O)c7ccc(Cl)cc7)CC6)CC[C@]5(C)CC[C@@]4(C)[C@]3(C)CC[C@@H]12 [Compound 4i, 3β-Hydroxy-30-(4-(4-chlorobenzoyl)-1-piperazinyl)-olean-12-ene-11,30-dione] has a growth inhibition (HepG2 cells; HepG2, 2 μg mL^−1, MTT) of 0.00%, a growth inhibition (HepG2 cells; HepG2, 20 μg mL^−1, MTT) of 19.10% and a growth inhibition (Karpas299 cells; Karpas299, 2 μg mL^−1, MTT) of 0.00%. For the same compound, the growth inhibition (Karpas299 cells; Karpas299, 20 μg mL^−1, MTT) was 12.76%.
With C[C@@H](Oc1cc(-c2cnn(C3CCNCC3)c2)cnc1N)c1c(Cl)ccc(F)c1Cl [Crizotinib] the IC50 (HepG2 cells; Homo sapiens, HepG2, read-out: Antiproliferative activity IC50) was 10.6 µM, the inhibition at 2 µg/mL (HepG2 cells; Homo sapiens, HepG2, read-out: growth inhibition, HepG2, 2 μg mL^−1, MTT) was 27.1% and the inhibition at 20 µg/mL (HepG2 cells; Homo sapiens, HepG2, read-out: growth inhibition, HepG2, 20 μg mL^−1, MTT) was 97.8%. It also gave an IC50 (Karpas299 cells; Homo sapiens, KARPAS-299, read-out: Antiproliferative activity IC50) of 2.82 µM, an IC50 (A549 cells) of 1.49 µM and an IC50 (MCF-7 cells) of 4.09 µM. For the same compound, the IC50 (PC-3 cells) was 7.33 µM.
